One may read the MIC as the least concentration at which growth counts as inhibited.

For test [1], the system named is Bacillus subtilis. Kind of test: Antibacterial activity against psd and mprF gene-deficient Bacillus subtilis CU1065 mutant by liquid growth inhibition assay. The class given is functional. The method in brief:
(§1)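 Daptomycin MIC by liquid growth inhibition. Overnight cultures diluted 1:100, grown to mid-log, rediluted to 5 × 10^5 CFU/ml in Mueller-Hinton broth with 50 mg/liter Ca2+. At least 10 concentrations near the predicted MIC, plus a no-drug control, added at start; 200 μl. OD600 read every 20 min for 24 h at 37°C with shaking. Inhibition: 24 h OD600 <0.05. MIC is the mode of at least triplicates.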

Test [2] has as its system Bacillus subtilis. Kind of test: Antibacterial activity against Bacillus subtilis W168 mutant by liquid growth inhibition assay. The class given is functional. The essentials: as §1
The test system of test [3] is Bacillus subtilis. Kind of test: Antibacterial activity against liaGFSR gene-deficient Bacillus subtilis W168 mutant by liquid growth inhibition assay. The class given is functional. The method in brief:
as §1

The subject of test [4] is Bacillus subtilis. The test is described as follows: Antibacterial activity against sigMWX and pspA gene-deficient Bacillus subtilis CU1065 mutant by liquid growth inhibition assay. The class given is functional. The method in brief:
as §1

The test system of test [5] is Bacillus subtilis. The test is described as follows: Antibacterial activity against ugtP gene-deficient Bacillus subtilis CU1065 mutant by liquid growth inhibition assay. Format: functional. The essentials: as §1
In test [6] the test system is Bacillus subtilis. Kind of test: Induction of yhdL gene expression in Bacillus subtilis W168 by microarray analysis. The class given is functional. The essentials: (§2)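 W168 grown in Ca2+-supplemented Mueller-Hinton broth at 37°C to OD600 0.4, split, and one half exposed to 1 μg/ml daptomycin for 20 min. Total RNA from three biological replicates; cDNA labeled with Alexa Fluor 555/647 and co-hybridized at 42°C for 16–18 h. Genes with summed intensity <20 or SD > mean were dropped. Fold change is treated/untreated signal, from ≥6 spot measurements.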

The test system of test [7] is Bacillus subtilis. The test is described as follows: Antibacterial activity against liaH gene-deficient Bacillus subtilis CU1065 mutant by liquid growth inhibition assay.
The subject of test [8] is Bacillus subtilis. The test is described as follows: Antibacterial activity against Bacillus subtilis CU1065 harboring IPTG-induced pgsA by liquid growth inhibition assay. Format: functional. The method in brief: as §1
In test [9] the test system is Bacillus subtilis. The test is described as follows: Induction of rodA gene expression in Bacillus subtilis W168 by microarray analysis. Format: functional. The method in brief: as §2

In brackets after ≈: the same amount, converted by molar mass.

With `CCCCCCCCCC(=O)N[C@@H](Cc1c[nH]c2ccccc12)C(=O)N[C@H](CC(N)=O)C(=O)N[C@@H](CC(=O)O)C(=O)N[C@@H]1C(=O)NCC(=O)N[C@@H](CCCN)C(=O)N[C@@H](CC(=O)O)C(=O)N[C@H](C)C(=O)N[C@@H](CC(=O)O)C(=O)NCC(=O)N[C@H](CO)C(=O)N[C@@H]([C@H](C)CC(=O)O)C(=O)N[C@@H](CC(=O)c2ccccc2N)C(=O)O[C@@H]1C`, the MIC with Bacillus subtilis [1] stood at 0.9 µg/mL (≈ 0.555 µM); against Bacillus subtilis [2] it was 1 µg/mL (≈ 0.617 µM); against Bacillus subtilis [3], 0.5 µg/mL (≈ 0.309 µM); in the test with Bacillus subtilis [4], 0.5 µg/mL (≈ 0.309 µM); with Bacillus subtilis [5], 0.9 µg/mL (≈ 0.555 µM); with Bacillus subtilis [7] it was 0.4 µg/mL (≈ 0.247 µM). In addition, 1 µg/mL (≈ 0.617 µM) was the least that counted as inhibitory in the test with Bacillus subtilis [8] (MIC). The entries for the “fold change (FC)” value with Bacillus subtilis [6] and in the test on Bacillus subtilis [9] were 2.5 and 2.7, respectively.

Values taken from ChEMBL document CHEMBL1649137, “Genetic analysis of factors affecting susceptibility of Bacillus subtilis to daptomycin” (2009).
